This is one part of a sample in which hits are shown more often than they occur.
S1P3 antag – antagonists of human S1P3 receptor | Q99500 | CHO S1P3 NFAT-BLA reporter, FRET fluorescence, antagonist mode | inhibition, % at 4.98 µM | 0.27% of 170,000 active | AID 485;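 active = inhibition above the plate cutoff, the mean inhibition of test wells on that plate plus 3 SD, cut at about 28% in these data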;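 note: cells challenged with S1P at its EC80 of 0.8 µM; blue over green emission ratio from cleaved BLA substrate after 4 h stimulation; 0% = S1P-stimulated wells and 100% = unstimulated DMSO-only wells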
L major viab – inhibitors of Leishmania major promastigote growth. Leishmania major promastigotes, resazurin fluorescence viability. inhibition, % at 10 µM. 9% of 200,000 active; in the data active = inhibition above about 50%;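 note: promastigotes grown with compound for 44 hours at 28 °C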
S1P4 antagonist – human S1P4 receptor antagonism; O95977; S1P4-expressing cells, antagonist mode, reporter read-out; inhibition, % at 4.98 µM; 0.26% of 220,000 active; AID 1510; in the data active = inhibition above about 29%;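 note: 0% = wells stimulated with agonist and 100% = vehicle wells without agonist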
S1P4 ag – human S1P4 receptor agonism; O95977; S1P4-expressing cell line, agonist reporter assay; activation, % at 4.98 µM; 0.35% of 220,000 active; in the data active = activation above about 11%;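 note: 0% = DMSO vehicle and 100% = reference agonist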
MDM2 E3 inh – Mdm2 E3 ligase (human) inhibition; cell-based MDM2 ubiquitination luciferase reporter, 2 h; 0 = plate control, 100 = twice control, blank-subtracted; signal enhancement, % at 5 µM; 0.11% of 210,000 active;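 active = signal enhancement of 30% or more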;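 note: luminescence tracks abundance of the self-degrading MDM2-luciferase fusion protein; higher signal means inhibition of MDM2 E3 ligase activity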
Target sequence (Q00987 whole entry, looked up, the tested form may be a part): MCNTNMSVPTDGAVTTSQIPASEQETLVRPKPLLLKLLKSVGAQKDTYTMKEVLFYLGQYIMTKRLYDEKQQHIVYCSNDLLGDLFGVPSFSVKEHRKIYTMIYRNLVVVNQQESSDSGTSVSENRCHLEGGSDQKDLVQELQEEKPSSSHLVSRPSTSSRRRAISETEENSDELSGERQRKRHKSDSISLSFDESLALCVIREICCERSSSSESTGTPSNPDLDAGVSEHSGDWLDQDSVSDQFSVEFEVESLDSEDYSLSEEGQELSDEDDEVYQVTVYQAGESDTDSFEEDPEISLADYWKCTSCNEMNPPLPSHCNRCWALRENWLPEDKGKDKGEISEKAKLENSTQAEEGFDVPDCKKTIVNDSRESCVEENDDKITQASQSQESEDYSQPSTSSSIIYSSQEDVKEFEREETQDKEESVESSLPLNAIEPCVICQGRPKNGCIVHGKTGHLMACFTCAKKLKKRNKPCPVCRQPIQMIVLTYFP
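Assay system: mammalian cells stably expressing self-ubiquitinating, self-degrading MDM2 E3–luciferase fusion. Quantity: 2000 cells in each well. Medium: DMEM culture medium. Compound dosing: single-point 5 µM. Timing: cell settling 4 h, compound treatment 2 h, both 37 °C. Technique: luciferase luminescence. Read-out basis: percent signal gain over controls, blank-subtracted. Benchmarks: plate controls and plate blanks.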
* marks the source's active call; other numbers are inactive results; . = no result given.

SMILES	S1P3 antag	L major viab	S1P4 antagonist	S1P4 ag	MDM2 E3 inh
Cc1cccc(OCCCCCn2ccnc2)c1	14	100*	-25	1	-9
CCOc1ccc(CCNC(=O)c2ccc(CNS(=O)(=O)c3ccccc3)cc2)cc1OCC	-12	53*	-18	0	-16
CCc1cccc(NC2c3ccccc3C(=O)N2c2cccnc2)c1 (stereo not given)	-10	0	9	-2	-4
CCCC(=O)Nc1c(-c2ccccc2)c(=O)c(C)nn1-c1ccc(C)cc1	9	.	10	-1	.
CC1CCN(CCCCOc2ccccc2Br)CC1	0	100*	-36	1	-8
COc1ccc(C(=O)/C=C/C(=O)N(Cc2ccccc2)C(C(=O)NC2CCCCC2)c2ccncc2)c(O)c1 (stereo not given)	-2	93*	-6	0	1
Cc1csc(SCC(=O)Nc2ccc(Cl)cn2)n1	-4	-6	-6	0	-15
O=c1c(Cl)c(N2CCN(c3ccccc3)CC2)cnn1C12CC3CC(CC(C3)C1)C2	10	4	-13	1	7
COc1ccc(NS(=O)(=O)c2cc([N+](=O)[O-])ccc2N/N=C\c2c(C)[nH]c3ccccc23)cc1	.	98*	7	3	-7
COCCCN(C(=S)Nc1cccc(Cl)c1)C(C)c1ccncc1 (stereo not given)	-8	63*	2	1	-12
O=C(CCc1nc2ccccc2s1)OCC(=O)c1ccc[nH]1	-12	-7	-25	-2	-7
COc1ccc(NC(=O)c2ccc3c(=O)n(-c4ccc(OC)cc4OC)c(=S)[nH]c3c2)c(OC)c1	-3	69*	-8	2	-5
Cc1nnsc1C(=O)N/N=C/c1ccc2ccccc2c1O	-13	100*	-21	0	-9
CC1=C(C(N)=O)C(c2cccnc2)n2nc(-c3cccc(Cl)c3)nc2N1 (stereo not given)	-2	67*	-16	-1	-16
CCc1nnc(NC(=O)CSc2ncc(-c3ccccc3)n2CC)s1	3	-12	4	0	-20
NS(=O)(=O)c1ccc(NC(=O)c2ccc(S(=O)(=O)N3CCc4ccccc43)cc2)cc1	-6	-7	-18	2	-11
O=C(CN(c1ccccc1)S(=O)(=O)c1ccccc1)NCCSCc1ccco1	.	68*	-7	2	9
O=C(Nc1cccc(-c2nnc(-c3ccco3)o2)c1)C(c1ccccc1)c1ccccc1	.	100*	4	3	-9
Cc1nc2ccc(NC(=O)C3CCN(S(=O)(=O)c4cccs4)CC3)cc2s1	-5	65*	-11	-1	-17
CCOc1cc(C)c(Cl)cc1S(=O)(=O)n1ccnc1	9	92*	-5	1	-3
COc1ccc2nc(NC(=O)C3CCCN3S(=O)(=O)c3ccc(C)cc3)sc2c1 (stereo not given)	12	50	-10	1	-16
CCSc1ccccc1C(=O)Nc1ccc(S(=O)(=O)NC(C)=O)cc1	-10	-7	1	1	-65
Cc1nn2c(nc(N3CCOCC3)c3ccccc32)c1C=C(C#N)C#N	-4	0	-10	0	.
CCc1cccc2c1NC(=O)C21N2CCCC2C(C(=O)c2ccc3ccccc3c2)C12C(=O)Nc1ccccc12 (stereo not given)	-18	82*	7	5	1
CC(=O)Oc1ccccc1N(C(C)=O)S(=O)(=O)c1cccc([N+](=O)[O-])c1	1	5	-6	-1	-7
SMILES	S1P3 antag	L major viab	S1P4 antagonist	S1P4 ag	MDM2 E3 inh
COC(=O)CCCn1c(C)cc(C(=O)CCl)c1C	-28	100*	-1	0	-14
N#CC1=C(N)SC(N)=C(C#N)C1CCC1CCCCC1	-14	26	-17	1	-10
CCCCC(=O)NC(Nc1nc(C2CC2)cs1)(C(=O)OCC)C(F)(F)F (stereo not given)	22	23	-6	-2	8
CCOC(=O)c1c(NC(=O)CSc2ncccn2)sc2c1CCN(Cc1ccccc1)C2	-3	99*	3	1	-17
CC(C)[C@H](Nc1ccc(S(=O)(=O)N2CCOCC2)cc1[N+](=O)[O-])C(=O)OCC(=O)N(C(C)C)C(C)C	15	82*	1	1	-11
COc1cccc(OCCCn2cc(/C=C3/C(=N)N4C=C(C)SC4=NC3=O)c3ccccc32)c1	10	95*	-16	0	-12
CC(CN1CCCC(C(N)=O)C1)c1ccccc1 (stereo not given)	-51	25	-4	0	-11
COc1ccc2cc3cc(C(=O)NC(C)C)oc3nc2c1	.	89*	-6	-4	-17
Cc1cccc(N2CCN(c3ccc(N4C(=O)CCCC4=O)cc3[N+](=O)[O-])CC2)c1C	-4	58*	-22	1	-11
Cc1cccc(Nc2nc(N)nc(CCl)n2)c1C	3	.	5	2	-9
COc1cccc(C(=O)N/N=C/C(Br)=C/c2ccccc2)c1	-3	48	-1	-1	-10
CCOC(=O)c1[nH]n(-c2ccc(Cl)cc2)c(=O)c1C	-4	52*	-9	1	-5
O=C1/C(=C/c2ccccc2)Oc2cc(OC(=O)N3CCOCC3)ccc21	-4	74*	-13	-1	-9
N#Cc1cc2c(nc1SCc1ccc(Cl)nc1)CCCCC2	21	.	-7	-1	.
Cc1cc(=O)[nH]c2c(C)c(N)ccc12	-45	-6	5	-1	-12
CC(Oc1ccc(Cl)cc1Cl)C(=O)Nc1ccc(N2CCN(C)CC2)cc1 (stereo not given)	-18	100*	-13	-2	9
Cc1ccc(-c2cc(C(=O)N3CCOCC3)c3ccccc3n2)cc1	0	6	-1	2	8
COc1ccc2oc(=O)c(-c3nc4ccccc4o3)cc2c1	.	98*	-13	1	-3
O=C(NNC(=O)c1ccc2c(c1)OCO2)NC1CCCCC1	.	-5	4	-4	-19
Cc1ccc(CNC(=O)CCS(=O)(=O)c2ccc(Cl)cc2)cc1	5	-6	0	1	-12
Nc1[nH]nc2c1NN(c1ccc(Cl)cc1Cl)N2	27	2	-5	0	4
Cc1nonc1OCCNCc1c(C(=O)N2CCCCCCC2)nc2ccc(Cl)cn12	-6	0	1	-1	-10
COc1ccc(Cl)cc1NC(=O)c1[nH]nc(OC)c1[N+](=O)[O-]	-16	53*	1	2	-3
CN(C(=O)CSc1nc(-c2ccccc2)cn1N)C(c1ccccc1)c1ccccc1	.	100*	2	1	1
COc1cc(C2N(C)CCC3(OCCO3)C2(C)C)cc(OC)c1OC (stereo not given)	5	58*	-6	0	-14
c1ccc(C2=Nc3ccccc3SC2c2nc3ccccc3[nH]2)cc1 (stereo not given)	.	17	-13	0	-27
Cn1cc(CNCCN2CCCCC2=O)c(-c2cccc(Cl)c2)n1	-29	-2	-5	0	-1
CCCCn1c(N)c(C(=S)NC(=O)CC(C)(C)C)c(=O)n(C)c1=O	-42	2	-8	1	-10
